Data: ChEMBL document CHEMBL1151913, “Preparation of novel (Z)-4-ylidenebenzo[b]furo[3,2-d][1,3]oxazines and their biological activity” (2009)
Calls of active or inactive are those of the source. The calls are words filed in the database; no cut-off is given here.

Key:
Osteoblast = test: Anti-osteoclastic bone resorption activity in ddY mouse calvarial osteoblasts assessed as inhibition of PGE2-stimulated resorption pit formation relative to 17-beta-estradiol; assay type: functional, cell-based
Procedure, shortened: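 Osteoclasts generated by 7-day coculture of preconfluent calvarial osteoblasts (1–2 day old ddY mice) with fresh bone marrow cells (5 week-old male ddY mice) on collagen-coated dish in α-MEM (pH 7.0), 10% FCS, 10 nM calcitriol, 1.0 μM PGE2; collagenase-released cells plated on dentin slices with 10 nM E2 or compounds, 2 days; pits counted after toluidine blue staining.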

MCF7 = test: Growth inhibition of human MCF7 cells after 72 hrs by Alamar Blue assay; assay type: functional; details: MCF7, 72 h
Procedure, shortened: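 MCF-7 grown in E-MEM with 10% FCS and antibiotic-antimycotic; 1 × 10^4 cells/well seeded, 24 h at 37 °C, 5% CO2; medium replaced with drug-containing medium (final DMSO ≤0.25%) in triplicate wells, 72 h continuous exposure; alamarBlue added for further 3 h.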

MIA PaCa-2 = test: Growth inhibition of human MIAPaCa2 cells after 72 hrs by Alamar Blue assay; assay type: functional; details: MIA PaCa-2, 72 h
Procedure, shortened: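 MIA PaCa-2 grown in D-MEM with 10% FCS and antibiotic-antimycotic; 1 × 10^4 cells/well seeded, 24 h at 37 °C, 5% CO2; medium replaced with drug-containing medium (final DMSO ≤0.25%) in triplicate wells, 72 h continuous exposure; alamarBlue added for further 3 h.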

Row | Compound | Activity (Osteoblast) | GI50 (MCF7) [µM] | GI50 (MIA PaCa-2) [µM]
1 | CCN(CC)C(=O)/C=C/C=C1\OC(/C=C/c2ccccc2)=Nc2c1oc1ccc(Br)cc21 | inactive | – | –
2 | O=C/C=C1\OC(/C=C/c2ccccc2)=Nc2c1oc1ccc(Br)cc21 | inactive | – | –
3 | COc1cccc2c3c(oc12)/C(=C/C=C/C(=O)N1CCOCC1)OC(/C=C/c1ccccc1)=N3 | – | > 10 | 5.34
4 | CCOC(=O)/C=C/C=C1\OC(/C=C/c2ccccc2)=Nc2c1oc1ccc(Br)cc21 | Active | – | –
5 | CCOC(=O)/C=C/C=C1\OC(/C=C(\Cl)c2ccc(Cl)cc2)=Nc2c1oc1ccc(Br)cc21 | – | > 10 | > 10
6 | O=C(/C=C/C=C1\OC(/C=C/c2ccccc2)=Nc2c1oc1ccc(Br)cc21)N1CCOCC1 | inactive | – | –
7 | C/C=C/C1=Nc2c(oc3ccc(Br)cc23)/C(=C/C=O)O1 | inactive | – | –
8 | O=c1[nH]cc(F)c(=O)[nH]1 [FLUOROURACIL] | – | > 10 | > 10
9 | COc1ccc(CCNC(=O)/C=C/C=C2\OC(/C=C/c3ccccc3)=Nc3c2oc2ccc(Br)cc32)cc1OC | inactive | – | –
10 | COc1cccc2c3c(oc12)/C(=C/C=O)OC(/C=C/C=C(/Cl)c1ccc(F)cc1)=N3 | – | 7.14 | > 10
11 | CCOP(=O)(OCC)/C(=C/C=C1\OC(/C=C/c2ccccc2)=Nc2c1oc1ccc(Br)cc21)c1ccc(Cl)cc1 | Active | – | –
